The values that follow come from ChEMBL document CHEMBL2010650, “Synthetic N-alkylated iminosugars as new potential immunosuppressive agents” (ACS Med Chem Lett, 2011).

Calls of active or inactive are those of the source. No cut-off for these calls is given here.

The nature of data set [1]: Immunosuppressive activity in BALB/c mouse splenocytes assessed as inhibition of concanavalin-A-induced cell proliferation at 30 uM after 48 hrs by MTT assay. Type of data set: functional. Particulars: Splenocyte. In short, it runs like this: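 Mouse splenocytes stimulated with Con A at 2.5 μg/mL, incubated with compound at 37 °C, 5% CO₂ for 48 h. Proliferation read by MTT assay. Con A-treated cells serve as control, CsA (1 μM) as positive control. Inhibition is expressed relative to control, as means ± SEM.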
In general terms: Tetrazolium dyes change colour on reduction, which living cells bring about.

Data set [2] concerns Th2. Kind of data set: Immunosuppressive activity in Th2 cells assessed as reduction of IL-4 production. Type of data set: functional, cell-based.
The test system of data set [3] is Splenocyte. Briefly: Immunosuppressive activity in BALB/c mouse splenocytes assessed as reduction in concanavalin-A-induced IL4 production at 30 uM after 48 hrs by ELISA. It is filed as functional. Also on record: scale not given: the % may be the effect or the level left. The procedure, abridged: (§1)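 Splenocytes induced with 2.5 μg/mL Con A, co-incubated with compound 48 h at 37 °C, 5% CO₂. Culture supernatant assayed for IFN-γ or IL-4 by mouse ELISA kit. Reduction is relative to Con A-only control, with CsA 1 μM as positive control.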
Background: In an ELISA, binding on a coated surface is turned into a signal by an enzyme label.

The species entered for data set [4] is Mus musculus. Briefly: Toxicity in C57BL/6 mouse transplanted with trunk skin of BALB/c mouse assessed as mortality. Particulars: in vivo. It is filed as organism-based.
In data set [5] the test system is Splenocyte. Kind of data set: Immunosuppressive activity in BALB/c mouse splenocytes assessed as reduction in concanavalin-A-induced IFN-gamma production at 30 uM after 48 hrs by ELISA. Type of data set: functional. Set-up: scale not given: the % may be the effect or the level left. The procedure, abridged:
as §1

In data set [6] the test system is Mus musculus. Kind of data set: Immunosuppressive activity in C57BL/6 mouse transplanted with trunk skin of BALB/c mouse assessed as increase of allograft mean survival time at 50 umol/kg, sc (reference value: 11.25 +/- 1.83 days). It is filed as functional.
Data set [7] concerns Th1. Kind of data set: Immunosuppressive activity in Th1 cells assessed as reduction of IFNgamma production. Type of data set: functional, cell-based.
The nature of data set [8]: Toxicity in subcutaneously dosed C57BL/6 mouse transplanted with trunk skin of BALB/c mouse. Type of data set: organism-based. Particulars: in vivo, sc.
Data set [9] relates to Splenocyte. Kind of data set: Immunosuppressive activity in BALB/c mouse splenocytes assessed as reduction in concanavalin-A-induced IFN-gamma production at 1 uM after 48 hrs by ELISA. Also on record: scale not given: the % may be the effect or the level left. It is filed as functional. The procedure, abridged:
as §1

Data set [10] relates to Splenocyte. Briefly: Immunosuppressive activity in BALB/c mouse splenocytes assessed as reduction in concanavalin-A-induced IL4 production at 1 uM after 48 hrs by ELISA. Also on record: scale not given: the % may be the effect or the level left. It is filed as functional. In short, it runs like this: as §1

On to `CCCCCCCCCCN1C[C@@H](O)C(O)[C@H](O)C1`, for which, in [1], the inhibition (as a rule, the relative decrease from the control value, in per cent) at 30 µM came out at 59%. Moreover, the outcome in data set [2] and in data set [7] was Active. Moreover, the Activity in data set [3] is given as 85.6%; in data set [4] it was “Non-toxic”; in [5], 75%. Moreover, the MST in data set [6] was found to be 15.2 days.

As for `CCCCCCCCN1C[C@@H](O)[C@H](O)[C@@H](O)C1`, the inhibition at 30 µM in [1] was 27.1%. In addition, the values for the Activity in data set [3] and in data set [5] were 8.7% and 40.3%, respectively. Moreover, in data set [7], the outcome was Active.

As to `CCCCCCCCCCN1C[C@@H](O)[C@H](O)[C@@H](O)C1`, in [1], the inhibition at 30 µM came out at 45.9%. Also, the result in data set [2] and in data set [7] was Active. Further, the Activity in [3] was 60.9%; in data set [4], “Non-toxic”; in data set [5] it was 89.1%. Moreover, the MST in [6] is 14.71 days.

With `CCCCCCCCCCN1C[C@H](O)[C@H](O)C1=O`, the inhibition at 30 µM in data set [1] is less than 40%.

For the compound `CCCCCCCCCCN1C[C@H](O)[C@@H](O)[C@H](O)C1=O`, in [1], the inhibition at 30 µM was less than 40%.

Regarding `CCCCCCCCCCN1C[C@@H](O)[C@@H](O)C1`, the inhibition at 30 µM in data set [1] turned out to be 61%. The outcome in data set [2] and in [7] was Active. The results for the Activity in [3], in data set [4] and in [5] were 88.6%, “Non-toxic” and 94.7%, respectively. Besides, the MST in data set [6] is 15.6 days. For the same compound, the median lethal dose (LD50) (commonly the dose expected to kill half of the subjects tested) in [8] was 392 mg/kg.

For `CCCCCCCCCCN1C[C@H](O)[C@@H](O)[C@@H](O)C1=O`, the inhibition at 30 µM in [1] is less than 40%.

Turning to `C/C=C/C[C@@H](C)[C@@H](O)[C@H]1C(=O)N[C@@H](CC)C(=O)N(C)CC(=O)N(C)[C@@H](CC(C)C)C(=O)N[C@@H](C(C)C)C(=O)N(C)[C@@H](CC(C)C)C(=O)N[C@@H](C)C(=O)N[C@H](C)C(=O)N(C)[C@@H](CC(C)C)C(=O)N(C)[C@@H](CC(C)C)C(=O)N(C)[C@@H](C(C)C)C(=O)N1C` [CYCLOSPORINE], the results for the Activity in data set [9] and in data set [10] were 97.1% and 96.8%, respectively.

With `CCCCCCCCCCN1C[C@H](O)C(O)[C@@H](O)C1`, the inhibition at 30 µM in [1] amounted to 57.2%. In addition, the outcome in data set [2] and in data set [7] was Active. The Activity is 95.7% in [3], “Non-toxic” in data set [4] and 78.1% in [5]. Besides, in data set [6], the MST is 14.14 days.

For the compound `CCCCCCCCCCN1C[C@@H](O)[C@@H](O)[C@H](O)C1=O`, the inhibition at 30 µM in [1] was less than 40%.
